Converted amounts (≈) assume the structure as drawn. Some results are limits rather than exact numbers.

The test system of experiment [1] is Respiratory syncytial virus. The experiment is described as follows: Antiviral activity against RSV long infected in human Hep2 cells assessed as virus-induced cytopathic effect after 3 days. Conditions: HEp-2, 72 h. Type of experiment: functional, organism-based.
Experiment [2] in a line: Cytotoxicity against RSV long infected human Hep2 cells after 3 days. Type of experiment: cell-based. Conditions: HEp-2, 72 h.
Experiment [3] can be described thus: Selectivity index, ratio of EC50 for RSV long by cytopathic effect over IC50 for human Hep2 cells. Type of experiment: functional, HEp-2. On the technique in general: Damage to the host cells serves as the signal in cytopathic effect assays.
The test system of experiment [4] is Respiratory syncytial virus. Briefly: Antiviral activity against RSV A-2 infected in human Hep2 cells after 3 days by plaque neutralization assay. Type of experiment: functional, organism-based. The conditions noted are these: HEp-2, 72 h.
Experiment [5] relates to Respiratory syncytial virus. The experiment is described as follows: Antiviral activity against RSV infected in human Hep2 cells assessed as virus-induced cytopathic effect administered 3 hrs postinfection. Type of experiment: functional, organism-based. The conditions noted are these: HEp-2, 3 h. A digest of the protocol: (§1)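 RSV (Long, CPE) in Hep-2 cells, seeded the day before at 10 000 cells/well in high-glucose DMEM with 2% or 10% heat-inactivated FBS. Virus (3000 PFU) or medium alone was adsorbed for 3 h at 37 °C, then 3-fold dilutions were added (eight concentrations, 830-0.38 or […] final). Incubation was 3 days at 37 °C, then neutral red stain. EC50 and IC50 were in µg/mL; SI = IC50/EC50.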

Experiment [6] can be described thus: Cytotoxicity against human Hep2 cells administered 3 hrs postinfection. In kind it is cell-based. The conditions noted are these: HEp-2, 3 h. A digest of the protocol: as §1
Experiment [7] in a line: Selectivity index, […] for human Hep2 cells administered 3 hrs after infection. In kind it is functional, HEp-2. A digest of the protocol:
as §1

The nature of experiment [8]: Cytotoxicity against mCMV RM-461 infected human Hep2 cells after 3 days. Type of experiment: cell-based. Conditions: HEp-2, 72 h.
A short description of experiment [9]: Cytotoxicity against HSV2 infected human Hep2 cells after 3 days. Conditions: HEp-2, 72 h. Type of experiment: cell-based.
A further experiment relates to Human alphaherpesvirus 2. The experiment is described as follows: Antiviral activity against HSV2 infected in human Hep2 cells assessed as virus-induced cytopathic effect after 3 days. Conditions: Human alphaherpesvirus 2, HEp-2, 72 h. Type of experiment: functional, organism-based.
Another experiment relates to Human alphaherpesvirus 1. The experiment is described as follows: Antiviral activity against HSV1 infected in human Hep2 cells assessed as virus-induced cytopathic effect after 3 days. In kind it is functional, organism-based. The conditions noted are these: Human alphaherpesvirus 1, HEp-2, 72 h.
Experiment [10] is described as follows: Selectivity index, ratio of EC50 for HSV1 by cytopathic effect over IC50 for human Hep2 cells. In kind it is functional, HEp-2.
Experiment [11] in a line: Selectivity index, ratio of EC50 for HSV2 by cytopathic effect over IC50 for human Hep2 cells. In kind it is functional, HEp-2.
Experiment [12] is described as follows: Cytotoxicity against HSV1 infected human Hep2 cells after 3 days. In kind it is cell-based. Conditions: HEp-2, 72 h.
For a further experiment, the system named is Human alphaherpesvirus 3. Briefly: Antiviral activity against VZV 3CV-1 infected in human Hep2 cells after 3 days by plaque neutralization assay. Type of experiment: functional, organism-based. The conditions noted are these: Human alphaherpesvirus 3, HEp-2, 72 h.
The nature of experiment [13]: Selectivity index, ratio of EC50 for mCMV RM461 by cytopathic effect over IC50 for human Hep2 cells. Type of experiment: functional, HEp-2.
The nature of experiment [14]: Cytotoxicity against VZV 3CV-1 infected human Hep2 cells after 3 days. In kind it is cell-based. The conditions noted are these: HEp-2, 72 h.
The next experiment deals with Murine cytomegalovirus. Briefly: Antiviral activity against mCMV RM461 infected in human Hep2 cells assessed as virus-induced cytopathic effect after 3 days. Conditions: HEp-2, 72 h.
Experiment [15] can be described thus: Cytotoxicity against RSV A-2 infected human Hep2 cells after 3 days. Conditions: HEp-2, 72 h. Type of experiment: cell-based.
The nature of experiment [16]: Selectivity index, […] for human Hep2 cells. Type of experiment: functional, HEp-2.

As for `CC(=O)O[C@@H]1[C@@H](OC(C)=O)[C@H](C)O[C@@H](O[C@@H]2[C@@H](OC(C)=O)[C@H](OCCc3ccc(O)c(O)c3)O[C@H](COC(=O)/C=C/c3ccc(O)c(O)c3)[C@H]2OC(C)=O)[C@@H]1OC(C)=O`, the EC50 (usually the concentration at which the effect is half-maximal) in [1] came to 1.93 µg/mL (≈ 2.31 µM). Further, the IC50 (as a rule, the midpoint of a concentration-inhibition curve) in [2] (read-out: IC50) was 15.9 µg/mL (≈ 19 µM). For the same molecule, the “Ratio IC50/EC50” value in [3] came to 8.2.

For the molecule `CC(=O)OC[C@H]1O[C@@H](OCCc2ccc(O)c(O)c2)[C@H](OC(C)=O)[C@@H](O[C@@H]2O[C@@H](C)[C@H](OC(C)=O)[C@@H](OC(C)=O)[C@H]2OC(C)=O)[C@@H]1OC(=O)/C=C/c1ccc(O)c(O)c1`, the EC50 in experiment [1] turned out to be 5.87 µg/mL (≈ 7.03 µM). Further, in experiment [2] (read-out: IC50), the IC50 amounted to 26.2 µg/mL (≈ 31.4 µM). In addition, in experiment [3], the “Ratio IC50/EC50” value amounted to 4.4.

As to `C[C@@H]1O[C@@H](O[C@@H]2[C@@H](O)[C@H](OCCc3ccc(O)c(O)c3)O[C@H](CO)[C@H]2OC(=O)/C=C/c2ccc(O)c(O)c2)[C@H](O)[C@H](O)[C@H]1O` [ACETOSIDE], the values for the EC50 in experiment [1], in [4] and in experiment [5] were 0.8 µg/mL (≈ 1.28 µM), 9.7 µg/mL (≈ 15.5 µM) and 0.26 µg/mL (≈ 0.416 µM), respectively. Further, the IC50 turned out to be 76.9 µg/mL (≈ 123 µM) in experiment [2], 108 µg/mL (≈ 173 µM) in experiment [6], 44 µg/mL (≈ 70.4 µM) in [8] and 71 µg/mL (≈ 114 µM) in experiment [9]. Moreover, the “Ratio IC50/EC50” value in [3] was found to be 85; in [7], 415.

`Nc1nc2c(ncn2COCCO)c(=O)[nH]1` [ACYCLOVIR]: the results for the EC50 with Human alphaherpesvirus 2 and with Human alphaherpesvirus 1 were 2.3 µg/mL (≈ 10.2 µM) and 0.26 µg/mL (≈ 1.15 µM), respectively. Moreover, the “Ratio IC50/EC50” value in experiment [10] was above 250; in experiment [11], above 4.3. Further, the 50% inhibitory concentration (IC50) in experiment [12] is above 67 µg/mL; in [9] it was above 10 µg/mL.

As to `Nc1nc2c(ncn2COC(CO)CO)c(=O)[nH]1` [GANCICLOVIR], the EC50 in the experiment on Human alphaherpesvirus 3 came to 26.7 µg/mL (≈ 105 µM); in the experiment on Murine cytomegalovirus it was 5 µg/mL (≈ 19.6 µM). The “Ratio IC50/EC50” value in experiment [13] is listed as above 20. The figures for the IC50 in experiment [8] and in experiment [14] were above 100 µg/mL and 840 µg/mL (≈ 3290 µM), respectively.

For the molecule `C[C@@H]1O[C@@H](O[C@@H]2[C@@H](O)[C@H](OCCc3ccc(O)c(O)c3)O[C@H](COC(=O)/C=C/c3ccc(O)c(O)c3)[C@H]2O)[C@H](O)[C@H](O)[C@H]1O` [ISOACTEOSIDE], the EC50 turned out to be 0.62 µg/mL (≈ 0.993 µM) in [1], 1.1 µg/mL (≈ 1.76 µM) in experiment [4] and 0.17 µg/mL (≈ 0.272 µM) in experiment [5]. The IC50 was 51.4 µg/mL (≈ 82.3 µM) in experiment [2] (read-out: IC50); 125 µg/mL (≈ 200 µM) in experiment [6]; 89 µg/mL (≈ 142 µM) in experiment [8]; 30 µg/mL (≈ 48 µM) in experiment [12]; 27 µg/mL (≈ 43.2 µM) in [9]; 75 µg/mL (≈ 120 µM) in [14]. For the same molecule, the “Ratio IC50/EC50” value in experiment [3] worked out at 84; in [7], 735.

As for `CC(=O)Oc1ccc(/C=C/C(=O)OC[C@H]2O[C@@H](OCCc3ccc(OC(C)=O)c(OC(C)=O)c3)[C@H](OC(C)=O)[C@@H](O[C@@H]3O[C@@H](C)[C@H](OC(C)=O)[C@@H](OC(C)=O)[C@H]3OC(C)=O)[C@@H]2OC(C)=O)cc1OC(C)=O` [ISOVERBASCOSIDE NOAACETATE], in experiment [1], the EC50 came out at 3.4 µg/mL (≈ 3.39 µM). In addition, the IC50 in experiment [2] (read-out: IC50) is 11.2 µg/mL (≈ 11.2 µM). Besides, in experiment [3], the “Ratio IC50/EC50” value was 3.3.

As for `CC(=O)OC[C@H]1O[C@@H](OCCc2ccc(O)c(O)c2)[C@H](O[C@@H]2OC[C@](O)(CO)[C@@H]2O)[C@@H](O[C@@H]2O[C@@H](C)[C@H](O)[C@@H](O)[C@H]2O)[C@@H]1OC(=O)/C=C/c1ccc(O)c(O)c1` [LUTEOSIDE A], the values for the EC50 in experiment [1] and in experiment [5] were 0.87 µg/mL (≈ 1.09 µM) and 11 µg/mL (≈ 13.8 µM), respectively. For the same molecule, the IC50 in experiment [2] (read-out: IC50) came to 77 µg/mL (≈ 96.4 µM); in experiment [6] it was 180 µg/mL (≈ 225 µM). Also, the “Ratio IC50/EC50” value in [3] is listed as 89; in [7], 16.

As to `C[C@@H]1O[C@@H](O[C@H]2[C@H](O)[C@@H](COC(=O)/C=C/c3ccc(O)c(O)c3)O[C@@H](OCCc3ccc(O)c(O)c3)[C@@H]2O[C@@H]2OC[C@](O)(CO)[C@@H]2O)[C@H](O)[C@H](O)[C@H]1O` [LUTEOSIDE B], the EC50 in experiment [1] turned out to be 3.4 µg/mL (≈ 4.49 µM); in [5], 0.23 µg/mL (≈ 0.304 µM). Also, the IC50 in [2] (read-out: IC50) is above 67 µg/mL; in experiment [6], 180 µg/mL (≈ 238 µM); in experiment [12] it was 93 µg/mL (≈ 123 µM); in experiment [9] it was 90 µg/mL (≈ 119 µM). In addition, the “Ratio IC50/EC50” value is listed as above 19 in experiment [3] and 780 in experiment [7].

For `COc1cc(/C=C/C(=O)OC[C@H]2O[C@@H](OCCc3ccc(O)c(O)c3)[C@H](O[C@@H]3OC[C@](O)(CO)[C@@H]3O)[C@@H](O[C@@H]3O[C@@H](C)[C@H](O)[C@@H](O)[C@H]3O)[C@@H]2O)ccc1O` [LUTEOSIDE C], the EC50 worked out at 15.5 µg/mL (≈ 20.1 µM) in [1] and 12 µg/mL (≈ 15.6 µM) in [5]. Besides, the results for the IC50 in experiment [2] (read-out: IC50) and in experiment [6] were 189 µg/mL (≈ 245 µM) and above 330 µg/mL, respectively. In addition, the “Ratio IC50/EC50” value in [3] is given as 12; in experiment [7], above 28.

For `NC(=O)c1ncn([C@@H]2O[C@H](CO)[C@@H](O)[C@H]2O)n1` [RIBAVIRIN], the IC50 in experiment [15] stood at 25 µg/mL (≈ 102 µM); in experiment [2] (read-out: IC50), 35 µg/mL (≈ 143 µM); in [6], 25 µg/mL (≈ 102 µM). In addition, the EC50 in experiment [1] was determined as 1.8 µg/mL (≈ 7.37 µM); in experiment [4] it was 2.2 µg/mL (≈ 9.01 µM); in experiment [5], 2.3 µg/mL (≈ 9.42 µM). Moreover, the “Ratio IC50/EC50” value was 19 in experiment [3], 11 in [16] and 10.8 in [7].

Take `CC(=O)OC[C@H]1O[C@@H](OCCc2ccc(OC(C)=O)c(OC(C)=O)c2)[C@H](OC(C)=O)[C@@H](O[C@@H]2O[C@@H](C)[C@H](OC(C)=O)[C@@H](OC(C)=O)[C@H]2OC(C)=O)[C@@H]1OC(=O)/C=C/c1ccc(OC(C)=O)c(OC(C)=O)c1` [VERBASCOSIDE NONAACETATE]: the IC50 in experiment [2] (read-out: IC50) was 33.7 µg/mL (≈ 33.6 µM).
